# From PMC4780051 (Biochemistry, 2010)
# Legend:
# [1] = molecular target: T1, ct-AChBP (Capitella teleta acetylcholine-binding protein) (Capitella teleta, UniProt I6L8L2); assay: STD NMR displacement titration with choline as reporter ligand
# T1 sequence (I6L8L2 1-224): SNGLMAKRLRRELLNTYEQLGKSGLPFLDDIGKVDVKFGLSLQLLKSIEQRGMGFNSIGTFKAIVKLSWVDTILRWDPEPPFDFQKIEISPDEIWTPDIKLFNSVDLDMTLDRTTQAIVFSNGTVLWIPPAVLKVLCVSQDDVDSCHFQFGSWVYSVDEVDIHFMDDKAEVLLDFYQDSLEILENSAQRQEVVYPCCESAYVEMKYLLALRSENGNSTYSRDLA
# Method in brief: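 C-terminally V5/His-tagged ct-AChBP, stably expressed in HEK293-f cells, purified from medium by cobalt affinity then Superdex 200. 5 μM protein with 100 μM choline in 25 mM phosphate pH 7.0, 100% D2O, titrated with test compound; 16K scans; choline CH2 STD peaks tracked. KD fitted by competition equation using choline KD from shift/line-width titration; standard errors from asymptotic covariance matrix.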
# [2] = molecular target: T1, ct-AChBP (Capitella teleta acetylcholine-binding protein); assay: 1H NMR direct titration
# [3] = molecular target: T1, ct-AChBP (Capitella teleta acetylcholine-binding protein); assay: STD NMR displacement titration with acetylcholine as reporter ligand
# [4] = molecular target: Capitella teleta acetylcholine-binding protein (Capitella teleta); assay: NMR titration
compound,measurement,setting,value
"CC(=O)OCC[N+](C)(C)C [ACh, acetylcholine]",Kd,[1],28.7 ± 1.7 µM
"C[N+](C)(C)CCO [Ch, choline]",Kd,[2],163 ± 37 µM
"CN1CCC[C@H]1c1cccnc1 [Nic, nicotine]",Kd,[3],0.209 ± 0.051 µM
α-bungarotoxin (from UniProt P60615 22-95) (natural protein),Kd,[4],0.11 µM
